Published values gathered from unrelated publications.
Protocols differ between the studies behind these lines.
Target: Serine/threonine-protein kinase 10 (STK10, Homo sapiens, UniProt O94804)

SMILES | observed | action | method | cells | tested at | measurement | value
C[C@@H](c1cccc(C#N)c1)n1cc(Cl)cc(C(N)=O)c1=N | cell-free assay |  | competition with immobilised ligand |  | 1 µM | remaining binding | 86%
CNC(=O)c1cc(Oc2ccc(NC(=O)Nc3ccc(Cl)c(C(F)(F)F)c3)cc2)ccn1 | enzyme activity | inhibitor |  |  | 0.3 µM | inhibition | 43%
Nc1cnc(N2CCc3cc(S(=O)(=O)Nc4c(F)cc(Cl)cc4F)cc(N4CCCC4=O)c32)nc1 | cell-free assay |  | competition with immobilised ligand |  | 1 µM | remaining binding | 100%
Cc1ccc(Nc2nccc(N(C)c3ccc4c(C)n(C)nc4c3)n2)cc1S(N)(=O)=O | enzyme activity | inhibitor |  |  | 0.5 µM | remaining activity | 50.1%
CNCc1ccccc1-c1csc([C@H](C)Nc2nc(C)nc3cc(OC)c(OC)cc23)c1 | cell-free assay |  | competition with immobilised ligand |  | 1 µM | remaining binding | 100%
Cc1cc(NC(=O)c2cccc3cc(-c4cccc5[nH]nc(N)c45)ccc23)ccc1F | enzyme activity | inhibitor |  |  | 0.1 µM | activity vs control | 97%
CC(C)(O)[C@H]1CC[C@H](Nc2ccc3ncc(-c4cccc(C(F)(F)F)c4)n3n2)CC1 | enzyme activity | inhibitor |  |  | 1 µM | remaining activity | 63.8%
O=C(Nc1cnn(-c2csc(C(=O)NC3COC3)c2)c1)Nc1c(F)cccc1Cl | enzyme activity | inhibitor |  |  | 5 µM | remaining activity | 89%
Cc1cnn2ncc(-c3ccnc(N(C)C)n3)c2c1 | binding |  |  |  | 1 µM | remaining binding | 100%
Cc1sc(C(=O)NC2COC2)cc1-n1cc(NC(=O)Nc2c(F)cccc2Cl)cn1 | enzyme activity | inhibitor |  |  | 10 µM | remaining activity | 96.4%
C#Cc1cccc(Nc2ncnc3cc(OCCOC)c(OCCOC)cc23)c1 | cell-free assay |  |  |  | 0.5 µM | remaining signal | 20.3%
CCN1CCN(Cc2ccc(NC(=O)c3ccc(C)c(/C=C/c4cnc5[nH]ccc5c4OC)c3)cc2C(F)(F)F)CC1 | target engagement in cells | inhibitor | chemoproteomics | A-375 | 0.5 µM | inhibition | -69.1%
c1ccc(N2CCN(Cc3nc4ccccc4[nH]3)CC2)nc1 | binding |  | competition with immobilised ligand |  | 1 µM | remaining binding | 100%
CCN1CCN(Cc2ccc(NC(=O)c3ccc(C)c(Oc4ccnc5[nH]ccc45)c3)cc2C(F)(F)F)CC1 | target engagement in cells | inhibitor | chemoproteomics | Huh-7 | 1 µM | inhibition | -148%
Nc1ncnc2occ(-c3ccc(NC(=O)Nc4cc(C(F)(F)F)ccc4F)cc3)c12 | cell-free assay | inhibitor |  |  | 20 µM | remaining signal | 0%
Cn1nc(C(F)(F)F)cc1-c1cnc(N2CCc3cc(S(=O)(=O)Nc4c(F)cc(Cl)cc4F)cc(N4CCCC4=O)c32)nc1 | cell-free assay |  | competition with immobilised ligand |  | 1 µM | remaining binding | 94%
CCN(CC)CCNC(=O)c1c(C)[nH]c(/C=C2\C(=O)Nc3ccc(F)cc32)c1C | enzyme activity | inhibitor |  |  | 10 µM | inhibition | 83%
COc1cc2c(N3CCN(C(=O)Nc4ccc(OC(C)C)cc4)CC3)ncnc2cc1OCCCN1CCCCC1 | cell-free assay |  |  |  | 0.5 µM | remaining signal | 95%
Cc1c[nH]c2nccc(Oc3c(F)cc(Nc4cc(Cl)nc(N)n4)cc3F)c12 | cell-free assay |  | competition with immobilised ligand |  | 0.1 µM | remaining binding | 100%
CC/C(=N\NC(=O)NCc1cccc(O)c1)c1ccc(O)c(C)c1O | enzyme activity | inhibitor |  |  | 0.1 µM | inhibition | 1%
CN([C@@H]1CCc2c(CC(=O)O)c3ccccc3n2C1)S(=O)(=O)c1ccc(F)cc1 | cell-free assay |  | competition with immobilised ligand |  | 1 µM | remaining binding | 100%
Nc1nc(Nc2ccc(S(N)(=O)=O)cc2)nn1C(=O)c1c(F)cccc1F | cell-free assay |  |  |  | 0.5 µM | remaining signal | 17%
Cc1cnc(NC2CCOCC2)nc1-n1cnc(C(=O)NC(CN)c2cc(F)cc(Cl)c2)c1 (centres unmarked) | enzyme activity | inhibitor | radiometric |  | 1 µM | remaining activity | 87%
